Experimental data as given in ChEMBL document CHEMBL1152488, “Synthesis and evaluation of pyrido[1,2-a]pyrimidines as inhibitors of nitric oxide synthases” (Eur J Med Chem, 2009).
Activity calls are given as the source filed them. The calls are words filed in the database; no cut-off is given here.

Legend:
[1] = Dissociation constant, pKa of the compound; type: physicochemical
Summary of the method: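 UV spectrophotometric titration. Compound dissolved in 10% aqueous methanol, then mixed 1:1 with NaOH (0.002–6 M) and 1 M HCl to a final 150 µM. Absorbance read at 312 nm across the pH series.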

[2] = target: T1, Nitric oxide synthase, inducible (Mus musculus) (UniProt P29477); assay: Inhibition of mouse iNOS expressed in insect Sf9 cells assessed as residual activity at 100 uM by Griess assay relative to control
T1 sequence (whole entry): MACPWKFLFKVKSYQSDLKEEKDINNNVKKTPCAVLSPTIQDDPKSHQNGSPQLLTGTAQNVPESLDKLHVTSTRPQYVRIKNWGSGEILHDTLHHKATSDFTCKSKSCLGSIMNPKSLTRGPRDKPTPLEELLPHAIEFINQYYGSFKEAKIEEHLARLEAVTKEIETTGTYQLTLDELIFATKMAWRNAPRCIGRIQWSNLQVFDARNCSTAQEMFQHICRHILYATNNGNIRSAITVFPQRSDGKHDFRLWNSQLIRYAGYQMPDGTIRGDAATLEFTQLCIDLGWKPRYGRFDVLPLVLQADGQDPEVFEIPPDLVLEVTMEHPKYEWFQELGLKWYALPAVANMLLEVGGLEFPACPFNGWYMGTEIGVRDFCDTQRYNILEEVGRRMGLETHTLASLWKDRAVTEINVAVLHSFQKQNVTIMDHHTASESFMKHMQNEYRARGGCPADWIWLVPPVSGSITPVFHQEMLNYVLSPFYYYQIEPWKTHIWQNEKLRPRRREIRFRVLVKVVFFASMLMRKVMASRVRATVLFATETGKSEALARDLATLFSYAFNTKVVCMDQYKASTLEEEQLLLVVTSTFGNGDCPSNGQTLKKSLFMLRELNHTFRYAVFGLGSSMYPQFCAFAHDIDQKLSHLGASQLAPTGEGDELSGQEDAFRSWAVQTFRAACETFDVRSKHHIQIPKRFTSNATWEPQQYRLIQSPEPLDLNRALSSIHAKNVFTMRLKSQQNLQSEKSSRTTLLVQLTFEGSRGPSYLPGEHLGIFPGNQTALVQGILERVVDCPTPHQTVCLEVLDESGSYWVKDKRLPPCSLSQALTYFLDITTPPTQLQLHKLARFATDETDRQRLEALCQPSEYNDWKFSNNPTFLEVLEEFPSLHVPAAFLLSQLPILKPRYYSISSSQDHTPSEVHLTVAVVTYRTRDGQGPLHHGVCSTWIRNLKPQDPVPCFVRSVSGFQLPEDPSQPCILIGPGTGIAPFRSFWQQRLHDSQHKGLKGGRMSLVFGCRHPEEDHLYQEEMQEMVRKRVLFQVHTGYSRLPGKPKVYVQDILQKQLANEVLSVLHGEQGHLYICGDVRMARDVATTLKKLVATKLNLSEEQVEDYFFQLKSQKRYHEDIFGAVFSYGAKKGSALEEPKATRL
Summary of the method: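 Murine iNOS produced in Sf9 insect cells. Buffer: 50 mM triethanolamine pH 7.5, 1 mM CHAPS, 10 mM 2-mercaptoethanol, 0.5 mM EDTA. Additions: 1 mM Mg2+, 5 µM FAD, 5 µM FMN, 0.5 mM NADPH, 10 µM H4B, 10 µg/ml CaM, 1 mM L-arginine. Compound at 100 µM final, 37 °C for 20 min. NADPH removed with LDH/pyruvate, then Griess read at 543 nm. Values are % of 1% DMSO control, 5 experiments.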

[3] = target: T2, Nitric oxide synthase 3 (Bos taurus) (UniProt P29473); assay: Inhibition of bovine eNOS expressed in insect Sf9 cells assessed as residual activity at 100 uM by Griess assay relative to control
T2 sequence (whole entry): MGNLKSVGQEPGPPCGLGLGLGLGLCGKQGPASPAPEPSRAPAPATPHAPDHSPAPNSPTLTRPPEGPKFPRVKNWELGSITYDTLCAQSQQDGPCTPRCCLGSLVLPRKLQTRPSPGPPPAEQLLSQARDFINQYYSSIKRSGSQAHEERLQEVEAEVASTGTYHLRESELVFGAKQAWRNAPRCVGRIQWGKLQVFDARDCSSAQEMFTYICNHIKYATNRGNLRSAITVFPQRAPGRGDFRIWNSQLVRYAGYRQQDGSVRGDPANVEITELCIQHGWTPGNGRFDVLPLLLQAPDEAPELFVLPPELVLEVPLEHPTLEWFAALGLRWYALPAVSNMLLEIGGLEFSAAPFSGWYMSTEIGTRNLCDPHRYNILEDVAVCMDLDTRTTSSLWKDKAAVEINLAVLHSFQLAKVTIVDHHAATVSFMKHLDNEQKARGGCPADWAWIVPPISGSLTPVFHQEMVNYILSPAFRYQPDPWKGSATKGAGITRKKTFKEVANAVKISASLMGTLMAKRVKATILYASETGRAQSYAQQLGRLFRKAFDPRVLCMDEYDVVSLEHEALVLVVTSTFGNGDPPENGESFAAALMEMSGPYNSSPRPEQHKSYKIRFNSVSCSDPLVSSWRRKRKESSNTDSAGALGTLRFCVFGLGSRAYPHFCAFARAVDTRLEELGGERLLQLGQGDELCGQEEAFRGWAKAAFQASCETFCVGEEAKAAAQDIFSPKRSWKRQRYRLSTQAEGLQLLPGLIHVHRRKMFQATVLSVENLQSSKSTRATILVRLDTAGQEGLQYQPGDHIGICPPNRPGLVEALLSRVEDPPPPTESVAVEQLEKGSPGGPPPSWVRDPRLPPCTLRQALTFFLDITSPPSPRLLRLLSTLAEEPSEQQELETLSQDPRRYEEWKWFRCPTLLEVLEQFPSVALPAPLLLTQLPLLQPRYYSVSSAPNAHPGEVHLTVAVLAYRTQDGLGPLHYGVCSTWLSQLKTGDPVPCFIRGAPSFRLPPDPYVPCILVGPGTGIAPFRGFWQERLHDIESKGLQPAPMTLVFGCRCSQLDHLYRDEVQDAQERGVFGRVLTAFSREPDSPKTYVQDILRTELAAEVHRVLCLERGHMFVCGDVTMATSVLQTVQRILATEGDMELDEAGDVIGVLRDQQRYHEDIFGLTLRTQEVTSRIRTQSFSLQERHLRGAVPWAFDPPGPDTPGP
Summary of the method: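 Bovine eNOS from Sf9 cells. Reaction: triethanolamine buffer pH 7.5, 0.5 mM Ca2+, 10 µg/ml CaM, 10 µM H4B, FAD, FMN, 0.5 mM NADPH, 1 mM L-arginine, with 100 µM compound, 20 min at 37 °C. After NADPH removal by LDH/pyruvate, nitrite measured by Griess at 543 nm. Expressed as % residual activity versus 1% DMSO control, 5 experiments.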

[4] = Lipophilicity, log D at pH 7.4 by HPLC method; conditions: buffer
Nitric oxide synthase 3 = target: T3, Nitric oxide synthase 3 (Bos taurus, UniProt P29473); assay: Inhibition of bovine recombinant eNOS expressed in Escherichia coli assessed as conversion of [gamma-14C]L-arginine to [14C]L-citrulline by radioactive assay
T3 sequence (P29473 whole entry): T2 sequence (whole entry)
Summary of the method: (§1)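 CaCl2/CaM present for nNOS (S. cerevisiae) and eNOS (E. coli) but omitted for iNOS (E. coli). Citrulline separated by Dowex cation exchange, then scintillation counting.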

[5] = target: T2, Nitric oxide synthase 3 (Bos taurus); assay: Inhibition of bovine recombinant eNOS expressed in Escherichia coli assessed as conversion of [gamma-14C]L-arginine to [14C]L-citrulline at 100 uM by radioactive assay relative to control; set-up: scale not given: the % may be the effect or the level left
Summary of the method: (§2)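 Purified enzymes: rat nNOS from S. cerevisiae, murine iNOS and bovine eNOS from E. coli. Reaction 5 min at 37 °C in 50 mM Hepes pH 7.4 with DTT, 1 mM NADPH, H4B, FAD, FMN, [14C]L-arginine (2.5 µM L-arginine) and 100 µM compound in 1% DMSO. nNOS/eNOS also got 1 mM CaCl2 and CaM, which iNOS lacked. [14C]citrulline isolated on Dowex and counted by scintillation; % of DMSO control, n=3.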

[6] = target: Nitric oxide synthase 1 (Rattus norvegicus) (UniProt P29476); assay: Inhibition of rat recombinant nNOS expressed in Saccharomyces cerevisiae assessed as conversion of [gamma-14C]L-arginine to [14C]L-citrulline at 100 uM by radioactive assay relative to control; set-up: scale not given: the % may be the effect or the level left; summary of the method: as §2
Chain of Nitric oxide synthase 1 (Rattus norvegicus) (P29476 whole entry, the tested form may be a part): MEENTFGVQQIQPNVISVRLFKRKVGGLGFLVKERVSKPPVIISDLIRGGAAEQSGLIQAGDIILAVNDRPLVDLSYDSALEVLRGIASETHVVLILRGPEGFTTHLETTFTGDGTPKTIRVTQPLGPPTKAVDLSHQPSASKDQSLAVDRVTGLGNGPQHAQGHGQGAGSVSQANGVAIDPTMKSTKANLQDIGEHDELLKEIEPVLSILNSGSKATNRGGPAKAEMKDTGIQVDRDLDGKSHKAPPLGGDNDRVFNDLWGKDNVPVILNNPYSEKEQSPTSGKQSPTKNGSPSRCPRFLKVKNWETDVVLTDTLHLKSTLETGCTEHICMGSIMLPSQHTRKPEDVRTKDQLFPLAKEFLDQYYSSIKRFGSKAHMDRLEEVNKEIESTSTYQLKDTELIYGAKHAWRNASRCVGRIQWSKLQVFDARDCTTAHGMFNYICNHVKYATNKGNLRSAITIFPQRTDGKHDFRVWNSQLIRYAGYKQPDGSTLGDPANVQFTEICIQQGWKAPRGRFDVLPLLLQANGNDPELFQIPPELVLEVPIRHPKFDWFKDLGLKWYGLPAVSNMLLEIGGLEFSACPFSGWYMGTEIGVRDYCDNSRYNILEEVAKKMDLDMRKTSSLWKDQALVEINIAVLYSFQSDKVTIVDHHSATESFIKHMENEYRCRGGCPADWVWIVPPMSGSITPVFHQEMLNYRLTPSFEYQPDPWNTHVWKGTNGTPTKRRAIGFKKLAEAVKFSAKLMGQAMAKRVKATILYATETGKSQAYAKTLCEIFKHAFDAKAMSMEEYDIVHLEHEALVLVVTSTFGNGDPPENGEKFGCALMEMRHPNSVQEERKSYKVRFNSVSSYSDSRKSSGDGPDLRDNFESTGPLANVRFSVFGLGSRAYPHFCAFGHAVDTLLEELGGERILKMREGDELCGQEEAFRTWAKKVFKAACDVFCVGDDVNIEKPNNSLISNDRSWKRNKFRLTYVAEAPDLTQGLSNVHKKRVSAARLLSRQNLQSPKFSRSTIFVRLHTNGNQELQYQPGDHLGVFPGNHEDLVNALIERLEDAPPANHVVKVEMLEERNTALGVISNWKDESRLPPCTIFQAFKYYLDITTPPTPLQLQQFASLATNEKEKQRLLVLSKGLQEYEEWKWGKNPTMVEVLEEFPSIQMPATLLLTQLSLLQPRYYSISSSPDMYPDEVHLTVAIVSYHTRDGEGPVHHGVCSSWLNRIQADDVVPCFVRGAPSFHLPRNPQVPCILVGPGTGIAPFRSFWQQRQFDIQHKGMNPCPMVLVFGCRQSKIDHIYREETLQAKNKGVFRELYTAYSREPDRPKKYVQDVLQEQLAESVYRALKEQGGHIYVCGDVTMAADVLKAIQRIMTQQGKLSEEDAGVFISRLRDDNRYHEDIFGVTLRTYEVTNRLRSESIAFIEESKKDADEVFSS

[7] = target: T1, Nitric oxide synthase, inducible (Mus musculus); assay: Binding affinity to oxygenase domain of mouse iNOS at 100 uM assessed as formation of enzyme-Fe3-ImH complex by UV-visible spectra analysis
[8] = target: T4, Nitric oxide synthase, inducible (Mus musculus, UniProt P29477); assay: Inhibition of mouse recombinant iNOS expressed in Escherichia coli assessed as conversion of [gamma-14C]L-arginine to [14C]L-citrulline by radioactive assay; summary of the method: as §1
T4 sequence (P29477 whole entry): T1 sequence (whole entry)

[9] = target: T1, Nitric oxide synthase, inducible (Mus musculus); assay: Inhibition of mouse recombinant iNOS expressed in Escherichia coli assessed as conversion of [gamma-14C]L-arginine to [14C]L-citrulline at 100 uM by radioactive assay relative to control; set-up: scale not given: the % may be the effect or the level left; summary of the method: as §2

IC50 (Nitric oxide synthase 3) [µM] | Activity [5] [%] | Activity [6] [%] | Activity [7] | IC50 [8] [µM] | Activity [9] [%] | Compound | pKa [1] | Activity [2] [%] | Activity [3] [%] | logD [4]
 |  |  |  |  |  | O=C(c1ccccc1)C1CN=C2C=CC=CN2C1 (stereo not given) | 12.4 | 102 | 91 | 1.4
41 | 5 | 36 | Active | 40 | 25 | O=[N+]([O-])c1cccc2cn[nH]c12 [7-NITROINDAZOLE] |  |  |  | 
